DNMT1 inh – blocks human DNA methyltransferase DNMT1; DNMT1 molecular beacon, Hinp1I cleavage, fluorescence; inhibition (reported as % activation of signal), % at 10 µM; actives 0.83% (n = 360,000); AID 588458; P26358; in the data active = inhibition above about 50%
SUMO1 PPI mod – modulators of human SUMO1-mediated protein-protein interactions | SUMO1 binding to a labelled peptide, TR-FRET, 1 h | inhibition, % at 20 µM | actives 0.33% (n = 360,000); in the data active = inhibition above about 37%
GRK2 inh – human GRK2 inhibition via aptamer displacement. P25098. bead flow cytometry, FAM-aptamer displacement from GRK2. inhibition of aptamer binding, % at 10 µM. actives 0.59% (n = 330,000). AID 488847;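 active = inhibition of aptamer binding above 40%, roughly 3 SD of noise, on plates passing a quality check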;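 also: median bead fluorescence of bound FAM aptamer so fluorescent compounds give negative values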
STEP block – inhibitors of human striatal-enriched phosphatase STEP. recombinant STEP, OMFP fluorogenic substrate, fluorescence. inhibition, % at 20 µM. actives 0.25% (n = 360,000). AID 588621;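 active = inhibition at 20 µM, scaled per plate between control wells, above about 37%, limit read from the data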;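 also: 0% = DMSO with enzyme and substrate and 100% = substrate only without enzyme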
Target sequence (P54829 whole entry, looked up): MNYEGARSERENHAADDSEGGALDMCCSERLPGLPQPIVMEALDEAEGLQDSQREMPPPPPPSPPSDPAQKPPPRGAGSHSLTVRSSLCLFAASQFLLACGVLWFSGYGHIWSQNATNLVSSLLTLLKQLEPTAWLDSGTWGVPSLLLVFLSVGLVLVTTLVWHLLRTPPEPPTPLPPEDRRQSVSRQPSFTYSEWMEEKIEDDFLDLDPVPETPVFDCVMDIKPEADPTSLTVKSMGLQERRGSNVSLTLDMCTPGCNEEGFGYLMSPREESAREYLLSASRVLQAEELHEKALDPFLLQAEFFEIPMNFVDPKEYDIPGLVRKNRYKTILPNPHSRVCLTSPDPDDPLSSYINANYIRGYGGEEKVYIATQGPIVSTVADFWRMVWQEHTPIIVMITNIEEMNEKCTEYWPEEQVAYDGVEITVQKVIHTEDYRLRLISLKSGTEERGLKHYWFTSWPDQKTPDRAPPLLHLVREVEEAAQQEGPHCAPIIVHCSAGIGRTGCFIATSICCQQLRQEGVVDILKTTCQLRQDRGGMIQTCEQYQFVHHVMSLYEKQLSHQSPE
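Material: STEP (striatal-enriched tyrosine phosphatase) enzyme, cell-free; Compound dosing: 20 µM single dose in 1% DMSO; Technique: fluorescence read at 480 nm ex / 540 nm em; Times: reaction 20 min, ambient temperature; Medium: 50 mM Bis-Tris pH 6.0 with 2.5 mM DTT and 0.005% Tween 20; Also added: OMFP at 25 µM.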
Scp1 inh – blocks human Scp-1 phosphatase activity. Q9GZU7. actives 0.88% (n = 340,000). Recombinant Scp1, phosphopeptide, malachite green phosphate absorbance. inhibition, % at 20 µM;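 active = inhibition above about 50% at 20 µM, limit read from the data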;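 also: plate controls were DMSO wells with enzyme for no effect and wells lacking enzyme for full effect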
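Test system – truncated SCP-1 phosphatase (76-261aa) · Reagent – Phosphorylated 17-residue peptide substrate · Incubation – 45 min room-temperature reaction, 5 min colour, 30 min stabiliser · Detection – colorimetric phosphate reagent with accelerator and stabiliser, absorbance at 630 nm · Measure – % inhibition at 20 µM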
LMPTP inh – LMPTP (human) inhibition. inhibition, % at 20 µM. P24666. AID 651560. actives 0.22% (n = 360,000). recombinant LMPTP-A, OMFP fluorogenic substrate, fluorescence intensity;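 active = compounds that cut the enzyme signal by at least half of the control window in the single-dose screen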;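 also: plate controls were DMSO wells with enzyme plus substrate for no effect and substrate without enzyme for full effect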
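Test system – LMPTP-A phosphatase enzyme · Quantity – 0.625 nM LMPTP-A final · Reagent – OMFP substrate, 400 µM final · Dosing – one test concentration per compound, 20 µM, with 3% DMSO overall · Timing – 50 min enzyme reaction at room temperature, protected from light · Detection – fluorescence intensity · Controls – substrate-only low control, DMSO enzyme-plus-substrate high control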
* marks the source's active call; other numbers are inactive results; . = no result given. Sampled rows, rich in hits. Any-hit rate of the full collection: about 2.1%.

SMILES	DNMT1 inh	SUMO1 PPI mod	GRK2 inh	STEP block	Scp1 inh	LMPTP inh
C[C@H](NS(=O)(=O)OCC(Cl)(Cl)Cl)C1CC1c1ccccc1 (some centres undefined)	17	8	2	1	-1	0
Cc1ccc(C)n1-c1cccc(C(=O)O)c1	.	.	96*	.	.	.
CCOC(=O)c1ccc(N2C(=O)c3n[nH]c(C)c3C2c2ccccn2)cc1 (centres undefined)	2	41*	0	1	-3	-3
COc1ccc(NC(=O)c2cc(C3CCCCN3S(=O)(=O)c3ccccc3)on2)c(C)c1 (centres undefined)	-4	8	.	-1	.	-1
CNC(=O)OCc1nc(SSC(C)(C)C)n(C)c1COC(=O)NC	6	3	.	-3	0	-1
Nc1ccc2nc(CCCCCCCCc3nc4ccc(N)cc4[nH]3)[nH]c2c1	-14	-2	0	2	-3	65*
COc1ccc(NS(=O)(=O)c2ccc3c(c2)[C@H]2C=CC[C@H]2[C@@H](c2ccc(C(=O)O)cc2)N3)cc1	87*	53*	4	3	14	4
Cc1cc(N2CCN(C(C(=O)NC3CCCC3)c3ccco3)CC2)c2ccccc2n1 (centres undefined)	.	6	.	.	.	56*
Cc1nc(NC(=O)C2CC2)sc1C(=O)Nc1ccccc1	-2	-1	0	2	-4	0
O=C(Cc1cccs1)NCc1cccs1	-2	3	0	-2	-3	0
O=C(OCC(=O)N1CCCC1)c1cccc(Br)c1	3	67*	0	-2	2	-2
CCCNC(=O)C(Cc1ccccc1F)NC(=O)c1ccc(C#N)cc1 (centres undefined)	4	-3	9	-3	0	-1
Nc1nc2c(ncn2[C@@H]2O[C@H](CNCc3cnc(N4CCOCC4)s3)[C@@H](O)[C@H]2O)c(=O)[nH]1	-2	-5	.	0	.	-2
O=C(O)C1Nc2ccc(OC(F)(F)F)cc2C2C=CCC12 (centres undefined)	.	.	29	.	.	.
COc1cc2c(cc1[N+](=O)[O-])-c1ccc([N+](=O)[O-])cc1C2	-12	-75	.	3	.	1
C/C(N)=C(/C#N)C(=O)CSc1nnc(Nc2c(C)cccc2C)s1	26	11	2	1	70*	10
COc1ccccc1P(=O)(c1ccccc1)c1ccccc1	1	5	0	-2	-4	-1
O=C(C[n+]1ccc(CCSc2ccc(F)cc2)cc1)c1ccccc1	-48	-15	0	1	17	54*
Cc1ccc(S(=O)(=O)/N=C2/C=C(Sc3ncn[nH]3)C(=O)c3ccccc32)c(C)c1	.	.	1	.	.	.
CN(C)c1ccc(/C=C/c2ccc3ccccc3[n+]2C)cc1	1	-38	2	13	66*	46
Cc1c(C)c2ccc(OCC(=O)Nc3ccccn3)cc2oc1=O	-1	55*	0	0	6	0
C[C@@H]1CN([C@@H](C)CO)C(=O)CCCn2nncc2CO[C@@H]1CN(C)C(=O)Nc1cccc(Oc2ccccn2)c1	1	-2	.	-2	.	-1
Cc1nn(CCc2nn[nH]n2)c2nc(-c3ccc(C4CCCCC4)cc3)cc(C(F)(F)F)c12	9	40*	1	1	-7	3
O=C1NN(c2ccc(Cl)c(Cl)c2)C(=O)/C1=C/c1ccc(-c2ccccc2C(=O)O)o1	60*	30	8	20	49	8
CS(=O)(=O)Nc1ccc(-c2ccc(/C=C3\SC(N)=NC3=O)o2)cc1	-2	-18	3	-2	-5	0
Cc1nc(C(F)(F)F)ccc1C(=O)N1CCC1(C)C(=O)NS(=O)(=O)c1ccc(C#N)cc1 (centres undefined)	3	0	.	-4	.	-2
O=C(CNS(=O)(=O)c1c(F)cc(F)cc1Br)OCC(=O)N1CCCC1=O	1	-2	0	0	5	-1
CC(C)N1CCC2(CC1)C(C#N)=C(N)NC(S)=C2C#N	.	.	58*	.	.	.
